Assay results: paper PMC7511286 (European Journal of Drug Metabolism and Pharmacokinetics, 2020)

Experiment: MAD study: safety and tolerability
Format: in vivo, human
Conditions: for TEAE Hemoglobinuria: subjects having the event: based solely on a positive dip stick test
Procedure, shortened: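 Healthy males aged 18–55 took oral tablets. Treatment-emergent AEs were recorded by clinical evaluation. Vital signs (blood pressure, pulse), 12-lead and Holter ECG, physical examination, and urine and plasma laboratory tests were also assessed. AEs of special interest were hematuria and retroperitoneal colicky pain with suspected or confirmed nephrolithiasis. Subjects were hospitalized around dosing.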

SMILES: COc1cccc(-c2ccc(NC(=O)C3=C(C(=O)O)CCC3)c(F)c2)c1 [IMU-838, vidofludimus calcium]
- TEAEs Musculoskeletal and connective tissue disorders Total: subjects having the event (30 mg, n = 12): 1 (8.3) N (%)
- TEAEs Nervous system disorders Total: number of events (30 mg, n = 12): 1
- TEAEs Nervous system disorders Total: subjects having the event (30 mg, n = 12): 1 (8.3) N (%)
- TEAEs Renal and urinary disorders Total: number of events (30 mg, n = 12): 1
- TEAEs Renal and urinary disorders Total: subjects having the event (30 mg, n = 12): 1 (8.3) N (%)
- TEAEs Total: number of events (30 mg, n = 12): 20
- TEAEs Total: subjects having the event (30 mg, n = 12): 9 (75.0) N (%)
- TEAE Hemoglobinuria: subjects having the event (30 mg, n = 12): 1 (8.3) N (%)
- number of drug-related TEAEs (40 mg once daily): 8
- TEAE Arthropod bite: number of events (40 mg, n = 12): 1
- TEAE Arthropod bite: subjects having the event (40 mg, n = 12): 1 (8.3) N (%)
- TEAE Blood creatinine kinase increased: number of events (40 mg, n = 12): 1
- TEAE Blood creatinine kinase increased: subjects having the event (40 mg, n = 12): 1 (8.3) N (%)
- TEAE Fatigue: subjects having the event (40 mg, n = 12): 3 (25.0) N (%)
- TEAE Flatulence: subjects having the event (40 mg, n = 12): 1 (8.3) N (%)
- TEAE Headache: subjects having the event (40 mg, n = 12): 1 (8.3) N (%)
- TEAE Listless: subjects having the event (40 mg, n = 12): 1 (8.3) N (%)
- TEAE Sneezing: subjects having the event (40 mg, n = 12): 1 (8.3) N (%)
- TEAEs Gastrointestinal disorders Total: number of events (40 mg, n = 12): 1
- TEAEs Gastrointestinal disorders Total: subjects having the event (40 mg, n = 12): 1 (8.3) N (%)
- TEAEs General disorders and administration site conditions Total: number of events (40 mg, n = 12): 3
- TEAEs General disorders and administration site conditions Total: subjects having the event (40 mg, n = 12): 3 (25.0) N (%)
- TEAEs Injury, poisoning and procedural complications total: number of events (40 mg, n = 12): 1
- TEAEs Investigations Total: number of events (40 mg, n = 12): 1
- TEAEs Investigations Total: subjects having the event (40 mg, n = 12): 1 (8.3) N (%)
- TEAEs Nervous system disorders Total: number of events (40 mg, n = 12): 2
- TEAEs Nervous system disorders Total: subjects having the event (40 mg, n = 12): 1 (8.3) N (%)
- TEAEs Psychiatric disorders Total: number of events (40 mg, n = 12): 1
- TEAEs Psychiatric disorders Total: subjects having the event (40 mg, n = 12): 1 (8.3) N (%)
- TEAEs Renal and urinary disorders Total: number of events (40 mg, n = 12): 2
- TEAEs Renal and urinary disorders Total: subjects having the event (40 mg, n = 12): 2 (16.7) N (%)
- TEAEs Respiratory, thoracic and mediastinal disorders Total: number of events (40 mg, n = 12): 1
- TEAEs Total: number of events (40 mg, n = 12): 12
- TEAEs Total: subjects having the event (40 mg, n = 12): 6 (50.0) N (%)
- TEAE Hemoglobinuria: subjects having the event (40 mg, n = 12): 2 (16.7) N (%)
- number of drug-related TEAEs (50 mg once daily): 16
- TEAE Abdominal pain upper: number of events (50 mg, n = 16): 2
- TEAE Abdominal pain upper: subjects having the event (50 mg, n = 16): 1 (6.3) N (%)
- TEAE Dyspepsia: subjects having the event (50 mg, n = 16): 1 (6.3) N (%)
- TEAE Dysuria: subjects having the event (50 mg, n = 16): 1 (6.3) N (%)
- TEAE Epistaxis: subjects having the event (50 mg, n = 16): 1 (6.3) N (%)
- TEAE Flank pain: number of events (50 mg, n = 16): 1
- TEAE Flank pain: subjects having the event (50 mg, n = 16): 1 (6.3) N (%)
- TEAE Headache: subjects having the event (50 mg, n = 16): 3 (18.8) N (%)
- TEAE Hematuria: subjects having the event (50 mg, n = 16): 1 (6.3) N (%)
- TEAE Lipase increased: number of events (50 mg, n = 16): 1
- TEAE Lipase increased: subjects having the event (50 mg, n = 16): 1 (6.3) N (%)
- TEAE Nasopharyngitis: subjects having the event (50 mg, n = 16): 4 (25.0) N (%)
- TEAE Tenderness: subjects having the event (50 mg, n = 16): 1 (6.3) N (%)
- TEAEs Gastrointestinal disorders Total: number of events (50 mg, n = 16): 3
- TEAEs Gastrointestinal disorders Total: subjects having the event (50 mg, n = 16): 2 (12.5) N (%)
- TEAEs General disorders and administration site conditions Total: number of events (50 mg, n = 16): 1
- TEAEs General disorders and administration site conditions Total: subjects having the event (50 mg, n = 16): 1 (6.3) N (%)
- TEAEs Infections and infestations Total: number of events (50 mg, n = 16): 4
- TEAEs Infections and infestations Total: subjects having the event (50 mg, n = 16): 4 (25.0) N (%)
- TEAEs Investigations Total: number of events (50 mg, n = 16): 1
- TEAEs Investigations Total: subjects having the event (50 mg, n = 16): 1 (6.3) N (%)
- TEAEs Musculoskeletal and connective tissue disorders Total: number of events (50 mg, n = 16): 1
- TEAEs Musculoskeletal and connective tissue disorders Total: subjects having the event (50 mg, n = 16): 1 (6.3) N (%)
- TEAEs Nervous system disorders Total: number of events (50 mg, n = 16): 3
- TEAEs Nervous system disorders Total: subjects having the event (50 mg, n = 16): 3 (18.8) N (%)
- TEAEs Renal and urinary disorders Total: number of events (50 mg, n = 16): 8
- TEAEs Renal and urinary disorders Total: subjects having the event (50 mg, n = 16): 6 (37.5) N (%)
- TEAEs Respiratory, thoracic and mediastinal disorders Total: number of events (50 mg, n = 16): 1
- TEAEs Total: number of events (50 mg, n = 16): 22
- TEAEs Total: subjects having the event (50 mg, n = 16): 10 (62.5) N (%)
- TEAE Hemoglobinuria: subjects having the event (50 mg, n = 16): 5 (31.3) N (%)
- tolerability (30–50 mg once daily over 14 consecutive days): well tolerated
- deaths or serious AEs (single and multiple doses (SAD and MAD)): no deaths or serious AEs
- overall number of drug-related TEAEs (whole MAD study, 52 subjects including placebo): 53
- overall number of TEAEs (whole MAD study, 52 subjects including placebo, mild or moderate intensity): 79
